≈ marks a conversion by molar mass, not a printed value.
Columns and labels:
[1] = target: Mast/stem cell growth factor receptor Kit (Homo sapiens, UniProt P10721); experiment: Inhibition of c-kit (unknown origin) using FAM-labeled peptide as substrate preincubated for 10 mins followed by substrate addition measured after 25 mins
Method in brief: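 Enzyme was preincubated with compound for 10 min at room temperature, then FAM-labeled peptide with ATP was added for 25 min at 28 °C. After an EDTA stop, the plate was read on a Caliper. IC50 came from non-linear curve fit.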

[2] = target: Platelet-derived growth factor receptor alpha (Homo sapiens, UniProt P16234); experiment: Inhibition of PDGFRalpha (unknown origin) using FAM-labeled peptide as substrate preincubated for 10 mins followed by substrate addition measured after 25 mins
Platelet-derived growth factor receptor alpha, sequence (P16234 whole entry): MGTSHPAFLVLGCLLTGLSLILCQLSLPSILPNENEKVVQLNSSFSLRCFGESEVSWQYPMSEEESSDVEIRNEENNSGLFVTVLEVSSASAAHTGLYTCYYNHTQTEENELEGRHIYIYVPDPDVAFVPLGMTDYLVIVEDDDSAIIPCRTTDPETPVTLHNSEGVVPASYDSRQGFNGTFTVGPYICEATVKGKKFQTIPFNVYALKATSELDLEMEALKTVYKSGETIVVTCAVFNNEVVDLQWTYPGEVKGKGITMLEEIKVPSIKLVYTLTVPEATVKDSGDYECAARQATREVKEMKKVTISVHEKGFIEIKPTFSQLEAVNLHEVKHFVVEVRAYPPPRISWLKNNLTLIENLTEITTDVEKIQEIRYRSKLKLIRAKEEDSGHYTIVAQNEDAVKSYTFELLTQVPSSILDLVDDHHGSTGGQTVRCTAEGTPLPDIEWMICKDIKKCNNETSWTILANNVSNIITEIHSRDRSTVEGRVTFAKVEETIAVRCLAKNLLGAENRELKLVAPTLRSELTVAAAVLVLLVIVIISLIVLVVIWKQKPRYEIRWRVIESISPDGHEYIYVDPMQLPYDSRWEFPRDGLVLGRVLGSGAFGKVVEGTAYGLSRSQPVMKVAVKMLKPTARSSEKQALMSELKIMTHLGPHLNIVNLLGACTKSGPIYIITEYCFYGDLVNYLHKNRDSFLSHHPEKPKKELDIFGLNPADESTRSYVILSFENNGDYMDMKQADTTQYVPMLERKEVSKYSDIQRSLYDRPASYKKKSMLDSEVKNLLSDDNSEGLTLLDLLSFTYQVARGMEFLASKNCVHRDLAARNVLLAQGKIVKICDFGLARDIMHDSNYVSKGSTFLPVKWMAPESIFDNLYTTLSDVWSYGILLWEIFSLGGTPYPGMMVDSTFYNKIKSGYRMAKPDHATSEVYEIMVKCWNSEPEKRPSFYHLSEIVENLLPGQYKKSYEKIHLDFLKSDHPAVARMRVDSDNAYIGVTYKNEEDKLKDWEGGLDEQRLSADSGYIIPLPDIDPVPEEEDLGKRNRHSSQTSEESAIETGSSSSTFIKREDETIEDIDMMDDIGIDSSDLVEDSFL

Homo sapiens [3] = species on record: Homo sapiens; experiment: Antiinflammatory activity against rheumatoid arthritis patient-derived HFLS assessed as reduction in IL-6 levels incubated for 30 mins measured after 72 hrs by ELISA; format: functional
Method in brief: (§1)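 RA patient synovial fibroblasts were kept in high-glucose DMEM with 10% FBS at 37 °C under 5% CO2 and used after 3 passages. Cells were seeded at 2 × 10^4 cells/well in 6-well plates and given compound or vehicle for 30 min. IL-6 and MMP-3 in the supernatant were read by ELISA after 72 h.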

[4] = Solubility of the compound in water after 24 hrs by HPLC method; format: physicochemical
[5] = Antiproliferative activity against rheumatoid arthritis patient-derived HFLS after 72 hrs by MTT assay; format: functional, Homo sapiens
Method in brief: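 RA synovial fibroblasts (DMEM, 10% FBS, passage 3) were seeded at 2 × 10^4 cells/well. Compound was given at graded concentrations against an untreated control for 72 h at 37 °C, 5% CO2. MTT was then added for 4 h and absorbance read at 450 nm. IC50 came from non-linear regression of 6-point dose-response curves.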

BMMC [6] = experiment: Antiproliferative activity against BALB/c mouse BMMC after 48 hrs by MTT assay
BMMC [7] = experiment: Antiinflammatory activity against BALB/c mouse BMMC assessed as reduction in TNFalpha levels incubated for 30 mins measured after 48 hrs by ELISA; format: functional, cell-based
Method in brief: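 BALB/c mouse bone-marrow mast cells were grown in RPMI 1640 with 1% non-essential amino acids and 10% FBS at 37 °C under 5% CO2. Cells were seeded at 2 × 10^4 cells/well in 6-well plates and given compound or vehicle for 30 min. Supernatant TNF-α was read by ELISA after 48 h.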

Homo sapiens [8] = species on record: Homo sapiens; experiment: Antiinflammatory activity against rheumatoid arthritis patient-derived HFLS assessed as reduction in MMP-3 levels incubated for 30 mins measured after 72 hrs by ELISA; format: functional; method in brief: as §1

Mast/stem cell growth factor receptor Kit, sequence (P10721 whole entry): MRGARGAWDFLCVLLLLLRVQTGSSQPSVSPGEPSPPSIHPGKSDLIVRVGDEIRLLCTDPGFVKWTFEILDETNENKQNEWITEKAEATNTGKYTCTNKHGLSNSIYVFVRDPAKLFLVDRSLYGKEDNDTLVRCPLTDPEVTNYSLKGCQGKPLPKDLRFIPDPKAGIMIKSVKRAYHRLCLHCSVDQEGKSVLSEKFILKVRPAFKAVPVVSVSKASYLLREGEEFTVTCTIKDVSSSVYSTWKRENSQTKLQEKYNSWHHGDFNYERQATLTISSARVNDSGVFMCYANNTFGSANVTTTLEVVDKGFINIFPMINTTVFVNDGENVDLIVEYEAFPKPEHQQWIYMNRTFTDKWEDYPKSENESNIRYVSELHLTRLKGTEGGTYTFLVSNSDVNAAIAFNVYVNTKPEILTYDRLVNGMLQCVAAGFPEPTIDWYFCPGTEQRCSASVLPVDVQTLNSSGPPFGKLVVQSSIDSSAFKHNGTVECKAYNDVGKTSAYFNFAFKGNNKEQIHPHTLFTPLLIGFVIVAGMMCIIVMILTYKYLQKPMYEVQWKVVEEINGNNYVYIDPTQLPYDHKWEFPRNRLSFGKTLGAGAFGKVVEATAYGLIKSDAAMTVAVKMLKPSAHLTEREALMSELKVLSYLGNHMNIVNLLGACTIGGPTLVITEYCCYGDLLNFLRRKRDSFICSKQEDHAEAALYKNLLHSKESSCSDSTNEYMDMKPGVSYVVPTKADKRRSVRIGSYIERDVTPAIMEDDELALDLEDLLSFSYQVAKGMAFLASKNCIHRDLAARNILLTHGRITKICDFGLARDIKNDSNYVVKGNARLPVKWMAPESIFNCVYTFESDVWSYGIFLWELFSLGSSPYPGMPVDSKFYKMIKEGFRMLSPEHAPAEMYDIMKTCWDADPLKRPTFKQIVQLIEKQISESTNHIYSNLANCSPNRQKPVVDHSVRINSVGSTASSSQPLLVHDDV

Row | Structure (SMILES) | IC50 [1] | IC50 [2] | IC50 [5] | other results
1 | CCCCCNc1nc(N2CCC(NC(=O)c3ccc(C(=O)O)cn3)C2)nc2c1COC2 (centres undefined) | > 50 µM | > 50 µM | – | –
2 | Cc1ccc(Nc2nc(N3CCC(NC(=O)c4ccc(C(=O)O)cn4)C3)nc3c2COC3)cc1 (centres undefined) | > 50 µM | > 50 µM | – | –
3 | COc1cc(Nc2nc(N3CCC(NC(=O)c4ccc(C(=O)O)cn4)C3)nc3c2COC3)cc(OC)c1 (centres undefined) | 18.6 µM | – | 3.2 µM | Activity (Homo sapiens [3]): Dose-dependent effect; solubility at 24 h [4]: 167 µg/mL (≈ 330 µM); IC50 (BMMC [6]): 2 µM; Activity (BMMC [7]): Dose-dependent effect; Activity (Homo sapiens [8]): Dose-dependent effect
4 | COc1ccc(Nc2nc(N3CCC(NC(=O)c4ccc(C(=O)O)cn4)C3)nc3c2COC3)cc1 (centres undefined) | > 50 µM | > 50 µM | – | –
5 | CCCCCCNc1nc(N2CCC(NC(=O)c3ccc(C(=O)O)cn3)C2)nc2c1COC2 (centres undefined) | > 50 µM | > 50 µM | 4 µM | Activity (Homo sapiens [3]): Dose-dependent effect; Activity (Homo sapiens [8]): Dose-dependent effect
6 | COc1ccc(Nc2nc(N3CCC(NC(=O)c4ccc(C(=O)O)cn4)C3)nc3c2COC3)cc1OC (centres undefined) | > 50 µM | – | – | –
7 | O=C(O)c1ccc(C(=O)NC2CCN(c3nc4c(c(Nc5ccc6c(c5)OCCO6)n3)COC4)C2)nc1 (centres undefined) | 49.2 µM | > 50 µM | – | –
8 | O=C(O)c1ccc(C(=O)NC2CCN(c3nc4c(c(NC5CCCCC5)n3)COC4)C2)nc1 (centres undefined) | > 50 µM | > 50 µM | 5.4 µM | –
9 | COc1cc(Nc2nc(N3CCC(NC(=O)c4ccc(C(=O)O)cn4)C3)nc3c2COC3)cc(OC)c1OC (centres undefined) | 31.3 µM | – | 31 µM | IC50 (BMMC [6]): 21.1 µM
10 | COc1ccc(Nc2nc(N3CCC(NC(=O)c4ccc(C(=O)O)cc4)C3)nc3c2CCC3)cc1OC (centres undefined) | – | – | – | solubility at 24 h [4]: 86 µg/mL (≈ 171 µM)
11 | Cc1ccc(Nc2nc(N3CCC(NC(=O)c4ccc(C(=O)O)cn4)C3)nc3c2COC3)cc1C (centres undefined) | > 50 µM | > 50 µM | 11.2 µM | –
12 | CCCCCCCNc1nc(N2CCC(NC(=O)c3ccc(C(=O)O)cn3)C2)nc2c1COC2 (centres undefined) | 25.8 µM | > 50 µM | 8.1 µM | IC50 (BMMC [6]): 13 µM; Activity (BMMC [7]): Dose-dependent effect
13 | CCc1ccc(Nc2nc(N3CCC(NC(=O)c4ccc(C(=O)O)cn4)C3)nc3c2COC3)cc1 (centres undefined) | > 50 µM | > 50 µM | 9.4 µM | –
14 | COCCCNc1nc(N2CCC(NC(=O)c3ccc(C(=O)O)cn3)C2)nc2c1COC2 (centres undefined) | > 50 µM | > 50 µM | – | –
15 | CCOCCCNc1nc(N2CCC(NC(=O)c3ccc(C(=O)O)cn3)C2)nc2c1COC2 (centres undefined) | > 50 µM | > 50 µM | – | –
16 | Cc1ccc(NC(=O)c2ccc(CN3CCN(C)CC3)cc2)cc1Nc1nc(-c2cccnc2)cs1 [MASITINIB] | – | – | – | IC50 (BMMC [6]): 0.1 µM
